Test results from publication PMC2605016 (Structure (London, England : 1993), 2008).
One block for each compound: values may come before it.

Legend:
[1] = CaM pull-down assay with lens membranes; type: binding, lamb; settings: Ca^2+ treated lens pellets, molar excess EGTA, data not shown
Method in brief: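 Lamb lens fiber-cell membranes (2mg/ml total protein) were incubated with recombinant vertebrate CaM (0.67mg/ml) in 10mM Tris pH 8.0, 10mM CaCl2 for 30 minutes at 37°C. Binding was stopped on ice, and free CaM was removed by centrifugation at 10,000xg with 4 pellet washes. Molar excess EGTA was then added to the Ca2+-treated pellets. CaM was detected by SDS-PAGE with silver staining and by western blot.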

[2] = target: 15N-CaM (Homo sapiens, UniProt P0DP23); assay: NMR titration of 15N-CaM with AQP0 peptides; type: binding, vertebrate; settings: 25°C, pH 6.5, Ca^2+, data not shown
[3] = target: calmodulin (CaM); assay: 15N-HSQC NMR titration of 15N-CaM; settings: reference: unmodified AQP0CBD peptide, second binding event (1:2); sites S235

Compound: O=C(O)CN(CCOCCOCCN(CC(=O)O)CC(=O)O)CC(=O)O [EGTA]
- removal of membrane-bound CaM by EGTA [1]: efficiently removed

- interaction of control peptide with CaM [2]: no interaction
Compound: AQP0loop: peptide corresponding to a cytosolic AQP0 loop, residues 148–158, negative control (TYDERRNGRLG)

- KD [3]: weaker; reference 6.5 ± 5.5 × 10−6
Compound: Aquaporin-0 (AQP0, MIP) 223-242 (from UniProt Q6J8I9) S235-P peptide, second binding event (1:2)
